From ChEMBL document CHEMBL1155099, “Natural products in parallel synthesis: triazole libraries of nonactic acid” (2008)
Active and inactive are the calls of the source.

What was measured:
Type in all cases: functional, organism-based
[1] = tested on: Bacillus anthracis; experiment: Antibacterial activity against Bacillus anthracis at 1mM by almar blue dye reduction assay
[2] = tested on: Bacillus cereus; experiment: Antibacterial activity against Bacillus cereus at 1 mM by almar blue dye reduction assay
In short: (§1)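 Single-point primary screen at 1 mM using Alamar Blue dye reduction as the growth read-out.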

[3] = tested on: Bacillus subtilis; experiment: Antibacterial activity against Bacillus subtilis at 1 mM by almar blue dye reduction assay; in short: as §1
[4] = tested on: Staphylococcus aureus; experiment: Antibacterial activity against Staphylococcus aureus at 1 mM by almar blue dye reduction assay; in short: as §1
[5] = tested on: Escherichia coli; experiment: Antibacterial activity against Escherichia coli at 1 mM by almar blue dye reduction assay; in short: as §1
[6] = tested on: Pseudomonas aeruginosa; experiment: Antibacterial activity against Pseudomonas aeruginosa at 1 mM by almar blue dye reduction assay; in short: as §1
[7] = tested on: Candida albicans; experiment: Antifungal activity against Candida albicans at 1 mM by almar blue dye reduction assay; in short: as §1
[8] = tested on: Cryptococcus neoformans; experiment: Antifungal activity against Cryptococcus neoformans at 1 mM by almar blue dye reduction assay; in short: as §1
[9] = tested on: Saccharomyces cerevisiae; experiment: Antifungal activity against Saccharomyces cerevisiae at 1 mM by almar blue dye reduction assay; in short: as §1

Measured: Activity

CCCCN(CC#Cc1cn([C@H](C)C[C@@H]2CC[C@H]([C@@H](C)C(=O)N(CC)CC)O2)nn1)CCCC
inactive: all assays above

CC(C)NC(=O)[C@H](C)C1CCC(C[C@@H](C)n2cc(C#CCOC(=O)OCc3ccccc3)nn2)O1 (single isomer, unassigned)
inactive: all assays above

COCC#Cc1cn([C@H](C)C[C@@H]2CC[C@H]([C@@H](C)C(=O)N(C)Cc3ccccc3)O2)nn1
inactive: all assays above

C[C@H](C[C@@H]1CC[C@H]([C@@H](C)C(=O)N(C)Cc2ccccc2)O1)n1cc(C#CC2=CCCCC2)nn1
inactive: all assays above

C[C@H](C[C@@H]1CC[C@H]([C@@H](C)C(=O)N2CCCC2)O1)n1cc(C#CCOc2cccc(-c3ccccc3)c2)nn1
inactive: all assays above

CCCCCC#Cc1cn([C@H](C)C[C@@H]2CC[C@H]([C@@H](C)C(=O)NC(C)C)O2)nn1
inactive: all assays above

COc1ccc(OCC#Cc2cn([C@H](C)C[C@@H]3CC[C@H]([C@@H](C)C(=O)NC(C)C)O3)nn2)cc1
inactive: all assays above

C[C@H](C[C@@H]1CC[C@H]([C@@H](C)C(=O)N2CCCC2)O1)n1cc(C#CCOc2ccc(Br)cc2)nn1
inactive: all assays above

CC(C)NC(=O)[C@H](C)[C@H]1CC[C@@H](C[C@@H](C)n2cc(C#CCN3CCN(c4ccccc4)CC3)nn2)O1
inactive: all assays above

CCN(CC)C(=O)[C@H](C)[C@H]1CC[C@@H](C[C@@H](C)n2cc(C#CCOC)nn2)O1
inactive: all assays above

CCN(CC)C(=O)[C@H](C)[C@H]1CC[C@@H](C[C@@H](C)n2cc(C#Cc3ccc(-c4ccccc4)cc3)nn2)O1
inactive: all assays above

CC(C)NC(=O)[C@H](C)[C@H]1CC[C@@H](C[C@@H](C)n2cc(C#Cc3ccc(C(F)(F)F)cc3)nn2)O1
inactive: all assays above

CCN(CC)C(=O)[C@H](C)C1CCC(C[C@@H](C)n2cc(C#CCNC(=O)OCc3ccccc3)nn2)O1 (single isomer, unassigned)
inactive: all assays above

C[C@H](C[C@@H]1CC[C@H]([C@@H](C)C(=O)N2CCN(CC3CCCO3)CC2)O1)n1cc(C#CCc2ccccc2)nn1 (some centres not stated)
inactive: all assays above

CCN(CC)C(=O)[C@H](C)[C@H]1CC[C@@H](C[C@@H](C)n2cc(C#CCN3CCOCC3)nn2)O1
inactive: all assays above

C[C@H](C[C@@H]1CC[C@H]([C@@H](C)C(=O)N(C)Cc2ccccc2)O1)n1cc(C#CCN2CCN(c3ccccc3)CC2)nn1
inactive: all assays above

CC(C)NC(=O)[C@H](C)[C@H]1CC[C@@H](C[C@@H](C)n2cc(C#Cc3ccccn3)nn2)O1
inactive: all assays above

C[C@H](C[C@@H]1CC[C@H]([C@@H](C)C(=O)N2CCCC2)O1)n1cc(C#CCN2CCC(c3ccccc3)CC2)nn1
inactive: all assays above
